# Reference: publication PMC4934660 (Investigational new drugs, 2014)
# What was measured:
# [1] = test system: phosphorylated (active) NFκB p65 (pS529); experiment: Intracellular staining, phosphorylated NFκB p65; assay type: cell-based, human; details: AsPC-1; 2.4 μg/mL; 6 hours; flow cytometry; vs vehicle control; average of 3 experiments; student's T test
# Summary of the method: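 AsPC-1 cells were treated 6 h with 2.4 μg/mL test compound or vehicle control. After trypsinization, 4% paraformaldehyde fixation and ice-cold ethanol permeabilization, cells were stained directly 1 h RT with PE-conjugated mouse anti-NFκB p65 (pS529) or mouse IgG isotype; no secondary. Gates were set against the isotype. Flow cytometry, 20,000 events; Student's t test vs vehicle, mean of 3 experiments.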
# IRAK = experiment: Intracellular staining, IRAK in AsPC-1; assay type: cell-based, human; details: 2.4 μM, 6 hours, flow cytometry, average of 3 experiments, vs vehicle
# phosphorylated Jun Ser73 = experiment: Intracellular staining, phosphorylated Jun in AsPC-1; assay type: cell-based, human; details: 2.4 μM, 6 hours, flow cytometry, average of 3 experiments, vs vehicle
# TLR-1 = experiment: Intracellular staining, TLR-1 in AsPC-1; assay type: cell-based, human; details: 2.4 μM, 6 hours, flow cytometry, average of 3 experiments, vs vehicle
# phosphorylated Elk = experiment: Intracellular staining, phosphorylated Elk in AsPC-1; assay type: cell-based, human; details: 2.4 μM, 6 hours, flow cytometry, average of 3 experiments, vs vehicle
# IKKα = experiment: Intracellular staining, IKKα in AsPC-1; assay type: cell-based, human; details: 2.4 μM, 6 hours, flow cytometry, average of 3 experiments, vs vehicle
# MIA PaCa-2 = experiment: Markers of apoptosis; assay type: cell-based, human; details: 2.4 μg/mL, with the assays used
# Summary of the method: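 Caspase-3/7 luminescence. MIA PaCa-2 cells in DMEM with 5% horse serum and 10% FBS. 10,000 cells/well, adhered overnight, then given 2.4 μg/mL test compound or vehicle for 1, 3, 6 or 24 h. Equal volume of pro-luminescent DEVD substrate added, 30–60 min at RT with shaking, luminescence read. Expressed as fold over vehicle; Student's t test.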
# [2] = test system: phosphorylated Fos Ser 32; experiment: Intracellular staining, phosphorylated Fos in AsPC-1; assay type: cell-based, human; details: 2.4 μM, 6 hours, flow cytometry, average of 3 experiments, vs vehicle
# [3] = test system: phosphorylated GSK3β Ser9; experiment: Intracellular staining, phosphorylated GSK3β in AsPC-1; assay type: cell-based, human; details: 2.4 μM, 6 hours, flow cytometry, average of 3 experiments, not statistically significant (student's T test)
# Summary of the method: (§1)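 AsPC-1 cells (complete RPMI, 10% FBS, 37°C, 5% CO2) were exposed 6 h to test compound or vehicle control. They were trypsinized, fixed in 4% paraformaldehyde and permeabilized with ice-cold ethanol. Unconjugated primary antibody to the phospho-epitope (or rabbit IgG isotype) was applied 1 h RT, then PE-conjugated secondary 30 min RT. Flow cytometry, 20,000 events; Student's t test vs vehicle on the mean of 3 experiments.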
# TNFAIP3 = experiment: Intracellular staining, TNFAIP3 in AsPC-1; assay type: cell-based, human; details: 2.4 μM, 6 hours, flow cytometry, average of 3 experiments, vs vehicle
# HUVEC cells = experiment: Endothelial tube formation assay; assay type: cell-based; details: single experiment, preliminary, data not shown
# IL-8 = IL-8 ELISA, AsPC-1; assay type: cell-based, human; details: 2.4 μg/mL, 6 hours, compared to controls, significant, average of 3 experiments
# [4] = test system: TNF-related apoptosis-inducing ligand (TRAIL); experiment: Intracellular staining, TRAIL in AsPC-1; assay type: cell-based, human; details: 2.4 μM, 6 hours, flow cytometry, average of 3 experiments, vs vehicle
# BxPC-3 = experiment: TUNEL, BxPC-3; assay type: cell-based, human; details: 2.4 μg/mL, 24 hours (method), flow cytometry, average of 3 experiments
# Summary of the method: (§2)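 Cells (BxPC-3 and PANC-1 in complete RPMI with 10% FBS; MIA PaCa-2 in DMEM with 5% horse serum plus 10% FBS) were seeded at 500,000 per 6-well well and adhered overnight. They received 2.4 μg/mL test compound or vehicle for 24 h, then were trypsinized, fixed (4% paraformaldehyde) and ethanol-permeabilized. TdT/fluorescein-12-dUTP labelling ran 60 min at 37°C, stopped with 20mM EDTA. Flow cytometry, 20,000 events; Student's t test vs vehicle.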
# PANC-1 = experiment: TUNEL, PANC-1; assay type: cell-based, human; details: 2.4 μg/mL, 24 hours (method), flow cytometry, average of 3 experiments
# Summary of the method: as §2
# A549 NFκB-luc cell line = experiment: Cytotoxicity in A549/NFκB-luc reporter cell line; assay type: cell-based; details: 6 hours treatment
# Summary of the method: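 A549 cells stably carrying an NFκB-driven luciferase reporter, kept in DMEM with 10% FBS, penicillin/streptomycin and 100 μg/mL hygromycin B. Plated at 5 x 10^4 cells/well and allowed to adhere. Given 100 ng/ml TNF-α plus test compound (serial dilutions 0.00013–5 μg/mL) or vehicle for 6 h. Detergent-lysed; lysate equilibrated 30 min with ethidium bromide; fluorescence read at ex 340/em 590 nm.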
# [5] = test system: phosphorylated cyclin D1 Thr 286; experiment: Intracellular staining, phosphorylated cyclin D1 in AsPC-1; assay type: cell-based, human; details: 2.4 μM, 6 hours, flow cytometry, average of 3 experiments, not statistically significant (student's T test)
# Summary of the method: as §1
# [6] = test system: phosphorylated Akt Ser 473; experiment: Intracellular staining, phosphorylated AKT in AsPC-1; assay type: cell-based, human; details: 2.4 μM, 6 hours, flow cytometry, average of 3 experiments, not statistically significant (student's T test)
# Summary of the method: as §1
# TLR-3 = experiment: Intracellular staining, TLR-3 in AsPC-1; assay type: cell-based, human; details: 2.4 μM, 6 hours, flow cytometry, average of 3 experiments, vs vehicle
# MIA PaCa2 = experiment: TUNEL, MIA PaCa-2; assay type: cell-based, human; details: 2.4 μg/mL, 24 hours (method), flow cytometry, average of 3 experiments
# Summary of the method: as §2
structure (smiles),measurement,setting,value
COc1ccc(/C=C/CCCC[C@H](C)[C@H](O)[C@@H](O)[C@H]2NC(=O)CC3(O)NC(=O)CC3NC(=O)C[C@@H](O)CNC(=O)CN(C)C(=O)[C@@H](Cc3c(C(=O)O)[nH]c4ccccc34)NC(=O)CNC(=O)[C@H]2O)cc1 (some centres unmarked) [microsclerodermin A],Levels of phosphorylated (active) NFκB p65 (pS529),[1],significantly reduced
same,"Change in expression, IRAK",IRAK,No significant changes
same,Level of phosphorylated Jun,phosphorylated Jun Ser73,statistically significantly upregulated
same,"Change in expression, TLR-1",TLR-1,No significant changes
same,"Change in expression, phosphorylated Elk",phosphorylated Elk,No significant changes
same,"Change in protein level, IKKα",IKKα,no changes at the protein level
same,Markers of apoptosis,MIA PaCa-2,no markers of apoptosis were seen
same,Level of phosphorylated Fos,[2],statistically significantly upregulated
same,Level of phosphorylated (inactive) GSK3β,[3],increased
same,"Change in protein level, TNFAIP3",TNFAIP3,no changes at the protein level
same,Endothelial tube formation,HUVEC cells,decreased tube formation
same,Increase in IL-8 production,IL-8,about 2.5 fold
same,"Change in expression, TRAIL",[4],No significant changes
same,Apoptosis (TUNEL DNA fragmentation),BxPC-3,induced statistically significant apoptosis
same,Apoptosis (TUNEL DNA fragmentation),PANC-1,induced statistically significant apoptosis
same,Cytotoxicity in reporter cell line (in words),A549 NFκB-luc cell line,little or no cytotoxicity
same,Level of phosphorylated cyclin D1,[5],increased
same,Level of phosphorylated AKT,[6],increased
same,"Change in expression, TLR-3",TLR-3,No significant changes
same,DNA fragmentation (TUNEL),MIA PaCa2,not detected
